Source: ChEMBL document CHEMBL3817820, “Development of Potent and Selective Inhibitors for Group VIA Calcium-Independent Phospholipase A2 Guided by Molecular Dynamics and Structure-Activity Relationships” (J Med Chem, 2016)

What was measured:
[1] = target: T1, 85/88 kDa calcium-independent phospholipase A2 (Homo sapiens) (UniProt O60733); assay: Inhibition of human group VIA iPLA2 at 0.091 mol fraction using arachidonyl-1-14C PAPC by mixed micelles modified Dole assay
T1 sequence (whole entry): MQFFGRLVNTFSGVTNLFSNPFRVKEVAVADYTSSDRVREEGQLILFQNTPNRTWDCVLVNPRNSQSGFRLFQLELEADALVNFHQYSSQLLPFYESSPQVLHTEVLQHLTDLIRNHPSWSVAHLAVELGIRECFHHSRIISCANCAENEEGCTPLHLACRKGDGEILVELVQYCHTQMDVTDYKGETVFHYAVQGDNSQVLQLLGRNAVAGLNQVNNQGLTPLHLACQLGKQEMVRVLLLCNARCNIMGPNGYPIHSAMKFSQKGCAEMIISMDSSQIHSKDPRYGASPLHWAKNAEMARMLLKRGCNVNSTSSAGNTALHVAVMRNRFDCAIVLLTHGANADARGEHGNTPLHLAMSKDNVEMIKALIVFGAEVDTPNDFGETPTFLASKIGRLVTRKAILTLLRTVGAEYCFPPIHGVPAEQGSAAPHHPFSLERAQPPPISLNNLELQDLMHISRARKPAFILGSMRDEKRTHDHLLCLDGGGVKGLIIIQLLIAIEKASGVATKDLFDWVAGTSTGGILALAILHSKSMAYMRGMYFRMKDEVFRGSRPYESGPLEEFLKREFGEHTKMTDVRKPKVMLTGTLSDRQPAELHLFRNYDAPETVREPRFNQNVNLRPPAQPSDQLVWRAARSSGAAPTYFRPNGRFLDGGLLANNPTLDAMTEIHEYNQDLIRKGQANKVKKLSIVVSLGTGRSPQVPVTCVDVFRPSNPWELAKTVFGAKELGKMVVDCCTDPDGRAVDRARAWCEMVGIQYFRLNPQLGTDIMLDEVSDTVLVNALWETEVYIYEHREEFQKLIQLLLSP
Procedure, shortened: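 Substrate micelles: 400 μM Triton X-100, 98.3 μM PAPC, 1.7 μM arachidonyl-1-14C PAPC. Buffer: 100 mM HEPES pH 7.5, 2 mM ATP, 4 mM DTT. Inhibitor tested at 0.091 mole fraction from a 5 mM DMSO stock; percent inhibition determined.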

[2] = target: T1, 85/88 kDa calcium-independent phospholipase A2 (Homo sapiens); assay: Inhibition of human group VIA iPLA2 using arachidonyl-1-14C PAPC by mixed micelles modified Dole assay
Procedure, shortened: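 Run in the same micelle substrate (Triton X-100/PAPC/14C-PAPC) in 100 mM HEPES pH 7.5, 2 mM ATP and 4 mM DTT, on compounds showing over 95% inhibition in the screen. Percent inhibition plotted against log mole fraction; XI(50) and its error obtained by nonlinear regression.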

[3] = target: T2, Cytosolic phospholipase A2 (Homo sapiens) (UniProt P47712); assay: Inhibition of human group IVA cPLA2 at 0.091 mol fraction using arachidonyl-1-14C PAPC by mixed micelles modified Dole assay
T2 sequence (whole entry): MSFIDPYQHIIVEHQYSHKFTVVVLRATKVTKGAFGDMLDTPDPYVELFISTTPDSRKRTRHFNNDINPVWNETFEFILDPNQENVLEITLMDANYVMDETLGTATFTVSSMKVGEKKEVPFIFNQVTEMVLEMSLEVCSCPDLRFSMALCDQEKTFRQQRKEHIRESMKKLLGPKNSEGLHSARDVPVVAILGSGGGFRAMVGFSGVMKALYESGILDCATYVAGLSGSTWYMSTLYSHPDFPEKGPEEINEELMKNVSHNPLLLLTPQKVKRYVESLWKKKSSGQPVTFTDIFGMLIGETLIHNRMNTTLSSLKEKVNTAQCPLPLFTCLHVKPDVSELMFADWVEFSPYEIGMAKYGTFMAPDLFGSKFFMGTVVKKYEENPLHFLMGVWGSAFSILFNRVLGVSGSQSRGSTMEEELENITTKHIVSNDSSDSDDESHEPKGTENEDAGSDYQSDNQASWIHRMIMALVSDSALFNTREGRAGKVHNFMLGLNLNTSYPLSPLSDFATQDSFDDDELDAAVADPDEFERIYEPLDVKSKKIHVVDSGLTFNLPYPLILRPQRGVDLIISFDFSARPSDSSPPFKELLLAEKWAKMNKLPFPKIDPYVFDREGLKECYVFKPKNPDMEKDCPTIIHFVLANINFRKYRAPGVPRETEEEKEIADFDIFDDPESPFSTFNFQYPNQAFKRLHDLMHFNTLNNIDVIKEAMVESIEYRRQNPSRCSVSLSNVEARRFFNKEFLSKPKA
Procedure, shortened: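 Buffer: 100 mM HEPES pH 7.5 with 90 μM CaCl2, 2 mM DTT and 0.1 mg/ml BSA. Inhibitor screened at 0.091 mole fraction, added from a 5 mM DMSO stock; percent inhibition recorded.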

[4] = target: T3, Phospholipase A2 group V (Homo sapiens) (UniProt P39877); assay: Inhibition of human group V sPLA2 at 0.091 mol fraction using arachidonyl-1-14C PAPC by mixed micelles modified Dole assay
T3 sequence (whole entry): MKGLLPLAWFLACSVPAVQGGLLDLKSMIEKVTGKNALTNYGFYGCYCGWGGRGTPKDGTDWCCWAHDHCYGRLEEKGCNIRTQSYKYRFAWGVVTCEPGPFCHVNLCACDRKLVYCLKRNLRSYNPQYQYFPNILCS

SMILES	inhibition [1] [%]	XI50 [2]	inhibition [3] [%]	inhibition [4] [%]
COc1ccc(CCSCC(=O)C(F)(F)C(F)(F)F)cc1	100	0.00012	61	28
O=C(CSCCc1ccccc1)C(F)(F)C(F)(F)F	99	0.00015	< 25	< 25
O=C(CSCCc1ccc2ccccc2c1)C(F)(F)F	99	0.0002	88	32
COc1ccc(CCSCC(=O)C(F)(F)F)cc1	96	9e-05	60	< 25
COc1ccc(CCSCC(=O)c2noc(C(C)(C)C)n2)cc1	98	0.0057	70	38
COc1ccc(CCCCC(=O)c2noc(C(C)(C)C)n2)cc1	64	–	52	35
